Laboratory results published in ChEMBL document CHEMBL1123776, “Solid-phase synthesis and biological properties of psi [CH2NH] pseudopeptide analogues of a highly potent somatostatin octapeptide” (1987).

How the values were obtained:
[1] = system: Rattus norvegicus; assay: Ability to inhibit growth hormone release in the anesthetized rats measured as plasma growth hormone at a dose of 0.6 ug/100 g BW; type: functional, organism-based
Outline: (§1)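 Male Sprague-Dawley rats anesthetized with sodium pentobarbital were given peptide, with saline and tetradecapeptide SRIF controls, at doses of 0.003–10 µg/100 g BW. Plasma GH was measured by radioimmunoassay. Values are mean ± SEM, with the number of rats per group given.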

[2] = system: Rattus norvegicus; assay: Ability to inhibit growth hormone release in the anesthetized rats measured as plasma growth hormone at a dose of 0.2 ug/100 g BW; type: functional, organism-based; outline: as §1
[3] = system: Rattus norvegicus; assay: Ability to inhibit growth hormone release in vivo in sodium pentobarbital anesthetized rats; type: functional; outline: as §1
[4] = organism: Rattus norvegicus; assay: Ability to inhibit growth hormone release in vitro in cultured rat anterior pituitary cells; type: functional, Pituitary gland cell
Outline: (§2)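 Primary cultures of male rat anterior pituitary cells were kept for 4 days and then exposed to peptide. GH in the medium was measured by radioimmunoassay. The EC50 (50% inhibition of GH secretion) was fitted with ALLFIT. Potency was expressed as the ratio to the EC50 of tetradecapeptide SRIF as reference standard.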

[5] = organism: Rattus norvegicus; assay: Activity is measured as concentration producing 50% inhibition of growth hormone secretion in rats; type: functional; outline: as §2
[6] = system: Rattus norvegicus; assay: Ability to inhibit growth hormone release in the anesthetized rats measured as plasma growth hormone at a dose of 1 ug/100 g BW; type: functional, organism-based; outline: as §1
[7] = system: Rattus norvegicus; assay: Ability to inhibit growth hormone release in the anesthetized rats measured as plasma growth hormone at a dose of 0.1 ug/100 g BW; type: functional, organism-based; outline: as §1
[8] = system: Rattus norvegicus; assay: Ability to inhibit growth hormone release in the anesthetized rats measured as plasma growth hormone at a dose of 0.01 ug/100 g BW; type: functional, organism-based; outline: as §1
[9] = system: Rattus norvegicus; assay: Ability to inhibit growth hormone release in the anesthetized rats measured as plasma growth hormone at a dose of 0.03 ug/100 g BW; type: functional, organism-based; outline: as §1
[10] = system: Rattus norvegicus; assay: Ability to inhibit growth hormone release in the anesthetized rats measured as plasma growth hormone at a dose of 10 ug/100 g BW; type: functional, organism-based; outline: as §1
[11] = system: Rattus norvegicus; assay: Ability to inhibit growth hormone release in the anesthetized rats measured as plasma growth hormone ata dose of 0.01 ug/100 g BW; type: functional, organism-based; outline: as §1
[12] = system: Rattus norvegicus; assay: Ability to inhibit growth hormone release in the anesthetized rats measured as plasma growth hormone at a dose of 10 ug/100 g; type: functional, organism-based; outline: as §1
[13] = system: Rattus norvegicus; assay: Ability to inhibit growth hormone release in the anesthetized rats measured as plasma growth hormone at a dose of 0.09 ug/100 g BW; type: functional, organism-based; outline: as §1

For `CC(C)[C@H]1NC(=O)[C@H](CCCCN)NC(=O)[C@@H](Cc2c[nH]c3ccccc23)NC(=O)[C@H](Cc2ccc(O)cc2)NC(=O)[C@@H](NC(=O)[C@@H](N)Cc2ccccc2)CSSC[C@H](CN[C@H](C(N)=O)[C@@H](C)O)NC1=O`, the Plasma GH [1] was 156 ng/mL and the Plasma GH [2] was 248 ng/mL.

With `CC(C)[C@@H]1CN[C@H](C(=O)N[C@H](C(N)=O)[C@@H](C)O)CSSC[C@H](NC(=O)[C@H](N)Cc2ccccc2)C(=O)N[C@@H](Cc2ccc(O)cc2)C(=O)N[C@H](Cc2c[nH]c3ccccc23)C(=O)N[C@@H](CCCCN)C(=O)N1` the Potency [3] was 2%, the Potency [4] was 0.02% and the ED50 [5] was 350 nM.

`CC(C)[C@H]1NC[C@H](CCCCN)NC(=O)[C@@H](Cc2c[nH]c3ccccc23)NC(=O)[C@H](Cc2ccc(O)cc2)NC[C@@H](NC(=O)[C@@H](N)Cc2ccccc2)CSSC[C@H](C(=O)N[C@H](C(N)=O)[C@@H](C)O)NC1=O` gave a Plasma GH [6] of 124 ng/mL, a Plasma GH [7] of 250 ng/mL and a Plasma GH [8] of 258 ng/mL.

`CC(C)[C@H]1NC(=O)[C@H](CCCCN)NC(=O)[C@@H](Cc2c[nH]c3ccccc23)NC(=O)[C@H](Cc2ccc(O)cc2)NC(=O)[C@@H](NC[C@@H](N)Cc2ccccc2)CSSC[C@H](C(=O)N[C@H](C(N)=O)[C@@H](C)O)NC1=O` showed a Plasma GH [1] of 90 ng/mL and a Plasma GH [2] of 185 ng/mL.

With `CC(C)[C@H]1NC(=O)[C@H](CCCCN)NC(=O)[C@@H](Cc2c[nH]c3ccccc23)NC(=O)[C@H](Cc2ccc(O)cc2)NC[C@@H](NC(=O)[C@@H](N)Cc2ccccc2)CSSC[C@H](C(=O)N[C@H](C(N)=O)[C@@H](C)O)NC1=O` the Plasma GH [8] was 146 ng/mL and the Plasma GH [9] was 98 ng/mL.

Work on `CC(C)[C@H]1NC(=O)[C@H](CCCCN)NC(=O)[C@@H](Cc2c[nH]c3ccccc23)NC[C@H](Cc2ccc(O)cc2)NC(=O)[C@@H](NC(=O)[C@@H](N)Cc2ccccc2)CSSC[C@H](C(=O)N[C@H](C(N)=O)[C@@H](C)O)NC1=O` yielded a Plasma GH [10] of 137 ng/mL, a Plasma GH [6] of 176 ng/mL and a Plasma GH [7] of 307 ng/mL.

With `CC(C)[C@@H]1NC(=O)[C@H](CCCCN)NC(=O)[C@@H](Cc2c[nH]c3ccccc23)NC(=O)[C@H](Cc2ccc(O)cc2)NC[C@@H](NC(=O)[C@H](N)Cc2ccccc2)CSSC[C@@H](C(=O)N[C@H](C(N)=O)[C@@H](C)O)NC1=O` the Potency [3] was 1960%, the Potency [4] was 17.43% and the ED50 [5] was 0.35 nM.

Work on `CC(C)[C@@H]1NC[C@H](CCCCN)NC(=O)[C@@H](Cc2c[nH]c3ccccc23)NC(=O)[C@H](Cc2ccc(O)cc2)NC[C@@H](NC(=O)[C@H](N)Cc2ccccc2)CSSC[C@@H](C(=O)N[C@H](C(N)=O)[C@@H](C)O)NC1=O` yielded a Potency [3] of 65%, a Potency [4] of 0.98% and an ED50 [5] of 6.3 nM.

`CC(C)[C@@H]1NC[C@H](CCCCN)NC(=O)[C@@H](Cc2c[nH]c3ccccc23)NC(=O)[C@H](Cc2ccc(O)cc2)NC[C@@H](NC(=O)[C@H](N)Cc2ccc3ccccc3c2)CSSC[C@@H](C(=O)N[C@H](C(N)=O)[C@@H](C)O)NC1=O` gave a Potency [3] of 50%, a Potency [4] of 3.44% and an ED50 [5] of 1.8 nM.

For `CC(C)[C@@H]1NC(=O)[C@H](CCCCN)NC[C@@H](Cc2c[nH]c3ccccc23)NC(=O)[C@H](Cc2ccc(O)cc2)NC(=O)[C@@H](NC(=O)[C@H](N)Cc2ccccc2)CSSC[C@@H](C(=O)N[C@H](C(N)=O)[C@@H](C)O)NC1=O`, the Potency [3] was 2%, the Potency [4] was 0.03% and the ED50 [5] was 190 nM.

For `CC(C)[C@H]1NC[C@H](CCCCN)NC(=O)[C@@H](Cc2c[nH]c3ccccc23)NC(=O)[C@H](Cc2ccc(O)cc2)NC[C@@H](NC(=O)[C@@H](N)Cc2ccc3ccccc3c2)CSSC[C@H](C(=O)N[C@H](C(N)=O)[C@@H](C)O)NC1=O`, the Plasma GH [11] was 433 ng/mL, the Plasma GH [6] was 133 ng/mL and the Plasma GH [7] was 291 ng/mL.

With `CC(C)[C@H]1NC(=O)[C@H](CCCCN)NC[C@@H](Cc2c[nH]c3ccccc23)NC(=O)[C@H](Cc2ccc(O)cc2)NC(=O)[C@@H](NC(=O)[C@@H](N)Cc2ccccc2)CSSC[C@H](C(=O)N[C@H](C(N)=O)[C@@H](C)O)NC1=O` the Plasma GH [10] was 265 ng/mL, the Plasma GH [6] was 348 ng/mL and the Plasma GH [7] was 325 ng/mL.

`CC(C)[C@@H]1CN[C@H](C(=O)N[C@H](C(N)=O)[C@@H](C)O)CSSC[C@H](NC(=O)[C@H](N)Cc2ccccc2)C(=O)N[C@@H](Cc2ccc(O)cc2)C(=O)N[C@H](Cc2c[nH]c3ccccc23)CN[C@@H](CCCCN)C(=O)N1` was tested, and the Potency [3] was 2%, the Potency [4] was under 0.001% and the ED50 [5] was over 1000 nM.

Work on `CC(C)[C@@H]1NC(=O)[C@H](CCCCN)NC(=O)[C@@H](Cc2c[nH]c3ccccc23)NC(=O)[C@H](Cc2ccc(O)cc2)NC(=O)[C@@H](NC[C@@H](N)Cc2ccccc2)CSSC[C@@H](C(=O)N[C@H](C(N)=O)[C@@H](C)O)NC1=O` yielded a Potency [3] of 160%, a Potency [4] of 1.01% and an ED50 [5] of 6.1 nM.

`CC(C)[C@@H]1CN[C@@H](C(=O)N[C@H](C(N)=O)[C@@H](C)O)CSSC[C@H](NC(=O)[C@@H](N)Cc2ccccc2)C(=O)N[C@@H](Cc2ccc(O)cc2)C(=O)N[C@H](Cc2c[nH]c3ccccc23)C(=O)N[C@@H](CCCCN)C(=O)N1` gave a Plasma GH [10] of 225 ng/mL, a Plasma GH [6] of 266 ng/mL and a Plasma GH [7] of 381 ng/mL.

Molecule `CC(C)[C@@H]1NC[C@H](CCCCN)NC(=O)[C@@H](Cc2c[nH]c3ccccc23)NC(=O)[C@H](Cc2ccc(O)cc2)NC(=O)[C@@H](NC(=O)[C@H](N)Cc2ccccc2)CSSC[C@@H](C(=O)N[C@H](C(N)=O)[C@@H](C)O)NC1=O` has a Potency [3] of 434%, a Potency [4] of 67.27% and an ED50 [5] of 0.092 nM.

With `CC(C)[C@@H]1NC(=O)[C@H](CCCCN)NC(=O)[C@@H](Cc2c[nH]c3ccccc23)NC[C@H](Cc2ccc(O)cc2)NC(=O)[C@@H](NC(=O)[C@H](N)Cc2ccccc2)CSSC[C@@H](C(=O)N[C@H](C(N)=O)[C@@H](C)O)NC1=O` the Potency [3] was 20%, the Potency [4] was 0.68% and the ED50 [5] was 9.1 nM.

`CC(C)[C@@H]1CN[C@@H](C(=O)N[C@H](C(N)=O)[C@@H](C)O)CSSC[C@H](NC(=O)[C@@H](N)Cc2ccccc2)C(=O)N[C@@H](Cc2ccc(O)cc2)C(=O)N[C@H](Cc2c[nH]c3ccccc23)CN[C@@H](CCCCN)C(=O)N1` was tested, and the Plasma GH [6] was 393 ng/mL, the Plasma GH [7] was 509 ng/mL and the Plasma GH [12] was 325 ng/mL.

Work on `CC(C)[C@@H]1NC(=O)[C@H](CCCCN)NC(=O)[C@@H](Cc2c[nH]c3ccccc23)NC(=O)[C@H](Cc2ccc(O)cc2)NC(=O)[C@@H](NC(=O)[C@H](N)Cc2ccccc2)CSSC[C@H](CN[C@H](C(N)=O)[C@@H](C)O)NC1=O` yielded a Potency [3] of 73%, a Potency [4] of 0.41% and an ED50 [5] of 15 nM.

In the case of `CC(C)[C@H]1NC[C@H](CCCCN)NC(=O)[C@@H](Cc2c[nH]c3ccccc23)NC(=O)[C@H](Cc2ccc(O)cc2)NC(=O)[C@@H](NC(=O)[C@@H](N)Cc2ccccc2)CSSC[C@H](C(=O)N[C@H](C(N)=O)[C@@H](C)O)NC1=O`, the Plasma GH [13] is reported as 120 ng/mL and the Plasma GH [9] is reported as 174 ng/mL.
